Here are results for four compounds from ChEMBL document CHEMBL1154674, “Synthesis and evaluation of three 18F-labeled aminophenylbenzothiazoles as amyloid imaging agents” (J Med Chem, 2009).

SMILES strings stand for the structures.

Holding throughout (type): ADME, organism-based, Macaca mulatta
Series [1] is described as follows: Drug level in normal rhesus monkey cerebellum assessed as standard uptake value at 152.9 MBq, iv after 37.5 mins by microPET. Particulars: in vivo, 0.625 h. The procedure, abridged: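 One normal rhesus monkey received each tracer via the vena saphena, with 1 day between injections. Dynamic μPET ran 180 min for 18F tracers (5×60 s, 5×120 s, 9×300 s, 12×600 s) and 90 min for the 11C tracer (5×60 s, 5×120 s, 9×300 s, 3×600 s). Filtered back-projection reconstruction (RAMP filter) was used. Time-activity curves were drawn to give regional SUV.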

A short description of series [2]: Drug level in normal rhesus monkey thalamus assessed as standard uptake value at 152.9 MBq, iv after 4.5 mins by microPET. Particulars: in vivo, 0.075 h.
The nature of series [3]: Drug level in normal rhesus monkey pons assessed as standard uptake value at 109.4 MBq, iv after 117 mins by microPET. Particulars: in vivo, 1.95 h.
Series [4] in a line: Drug level in normal rhesus monkey cerebellum assessed as standard uptake value at 109.4 MBq, iv after 15.5 mins by microPET. To be noted: in vivo.
Series [5] in a line: Drug level in normal rhesus monkey pons assessed as standard uptake value at 96.3 MBq, iv after 32.5 mins by microPET. Particulars: in vivo.
Series [6] in a line: Drug level in normal rhesus monkey thalamus assessed as standard uptake value at 96.3 MBq, iv after 0.5 mins by microPET. Particulars: in vivo.
Series [7] is described as follows: Drug level in normal rhesus monkey cerebellum assessed as standard uptake value at 96.3 MBq, iv after 1.5 mins by microPET. Particulars: in vivo, 0.025 h. In short, it runs like this: (§1)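 One normal rhesus monkey, each tracer given iv via the vena saphena (81.2, 96.3 or 109.4 MBq), with 1 day between tracer injections. Dynamic brain μPET over 180 min used frames of 5 × 60 s, 5 × 120 s, 9 × 300 s and 12 × 600 s. Images were reconstructed by filtered back projection with a RAMP filter. Regional time-activity curves were expressed as SUV.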

A short description of series [8]: Drug level in normal rhesus monkey thalamus assessed as standard uptake value at 96.3 MBq, iv after 37.5 mins by microPET. Particulars: in vivo, 0.625 h.
Series [9] can be described thus: Drug level in normal rhesus monkey cerebellum assessed as standard uptake value at 81.2 MBq, iv after 27.5 mins by microPET. To be noted: in vivo. The procedure, abridged:
as §1

Series [10] can be described thus: Drug level in normal rhesus monkey pons assessed as standard uptake value at 81.2 MBq, iv after 145 mins by microPET. To be noted: in vivo.
A short description of series [11]: Drug level in normal rhesus monkey parietal cortex assessed as standard uptake value at 81.2 MBq, iv after 52.5 mins by microPET. Particulars: in vivo, 0.875 h.

As for `[11CH3]Nc1ccc(-c2nc3ccc(O)cc3s2)cc1` [PITTSBURGH COMPOUND B], the SUV turned out to be 0.996 in series [1] and 2.075 in [2].
As to `Nc1ccc2nc(-c3ccc([18F])cc3)sc2c1`, the figures for the SUV in [3] and in [4] were 4.76 and 4.94, respectively.
Take `CN(C)c1ccc2nc(-c3ccc([18F])cc3)sc2c1`: the SUV is 1.67 in series [5], 0.63 in series [6], 1.17 in [7] and 2.33 in [8].
`CNc1ccc2nc(-c3ccc([18F])cc3)sc2c1`: the figures for the SUV in series [9], in [10] and in [11] were 2.224, 5.067 and 3.552, respectively.
